Measurements taken from ChEMBL document CHEMBL1926655, “Electron-donating para-methoxy converts a benzamide-isoquinoline derivative into a highly Sigma-2 receptor selective ligand” (Bioorg Med Chem, 2011).
Active and inactive are the calls of the source. The calls are words filed in the database; no cut-off is given here.

Key:
[1] = Displacement of [3H]ditolylguanidine from sigma 2 receptor in rat liver membrane after 1.5 hrs by scintillation counting in presence of sigma 1 blocker (+)-pentazocine; assay type: cell membranes
In short: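 Rat liver membranes (~50 μg total protein per reaction) in 50 mM Tris-HCl pH 8.0 with 10 nM [³H]-DTG plus 100 nM cold (+)-pentazocine to mask σ1 sites. […] Filtration on PEI-pretreated GF/B, scintillation counting, one-site competition fit, Ki via Cheng-Prusoff.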

Rattus norvegicus = species: Rattus norvegicus; experiment: Selectivity ratio of Ki for rat sigma 1 receptor to Ki for rat sigma 2 receptor
In short: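 Ratio of Ki values from rat liver membrane competition binding: σ1 with 10 nM [³H]-(+)-pentazocine, σ2 with 10 nM [³H]-DTG plus 100 nM (+)-pentazocine; 1.5 h at 32°C, filtration and scintillation counting, Ki by Cheng-Prusoff.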

[2] = target: Sigma non-opioid intracellular receptor 1 (Rattus norvegicus, UniProt Q9R0C9); experiment: Displacement of (+)-[3H]pentazocine from sigma 1 receptor in rat liver membrane after 1.5 hrs by scintillation counting; assay type: cell membranes
In short: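 Rat liver membranes (~50 μg total protein per reaction) incubated with 10 nM [³H]-(+)-pentazocine and serial dilutions of compound (stocks in DMSO) for 1.5 h at 32°C. […] Filtered through polyethyleneimine-pretreated GF/B filters, bound radioactivity counted by liquid scintillation. One-site competition fit, Ki by Cheng-Prusoff.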

RT-4 = experiment: Displacement of [125I]IAF from sigma 2 receptor in human RT4 cells at 10 uM after 30 mins preincubation by photoaffinity labeling experiment; assay type: cell-based
In short: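 Fresh membranes from sonicated RT4 human bladder papilloma cells (200 μg protein per reaction) preincubated with compound in 50 mM Tris pH 7.4, 30 min, 32°C. Then 1 nM [¹²⁵I]-IAF (final 1% ethyl acetate) added for 30 min at 32°C, photoactivated 6 sec with mercury lamp, quenched in SDS/β-mercaptoethanol sample buffer; labeled receptor bands examined.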

Sigma non-opioid intracellular receptor 1, sequence (Q9R0C9 whole entry): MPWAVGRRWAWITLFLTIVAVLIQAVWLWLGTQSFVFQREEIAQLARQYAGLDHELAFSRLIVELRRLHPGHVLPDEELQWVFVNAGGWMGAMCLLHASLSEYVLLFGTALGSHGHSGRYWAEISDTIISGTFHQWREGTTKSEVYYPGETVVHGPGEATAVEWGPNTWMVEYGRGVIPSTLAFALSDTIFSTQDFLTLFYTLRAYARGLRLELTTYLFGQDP

| SMILES | Ki [1] [µM] | Ratio Ki (Rattus norvegicus) | Ki [2] [µM] | Activity (RT-4) |
| --- | --- | --- | --- | --- |
| COc1cc2c(cc1OC)CN(CCCCNC(=O)c1ccc([N+](=O)[O-])cc1)CC2 | 152 | 0.096 | 14.7 |  |
| COc1cccc(C(=O)NCCCCN2CCc3ccc([N+](=O)[O-])cc3C2)c1OC | 12.9 | 0.61 | 7.87 | inactive |
| COc1ccc(C(=O)NCCCCN2CCc3ccc([N+](=O)[O-])cc3C2)c(OC)c1OC | 0.0268 | 385 | 10.3 |  |
| COc1cc2c(cc1OC)CN(CCCCNC(=O)c1cccc(OC)c1O)CC2 | 1.4 | 48.4 | 67.8 |  |
| COc1cc2c(cc1OC)CN(CCCCNC(=O)c1ccccc1)CC2 | 5.29 |  | > 10000 |  |
| COc1cccc(C(=O)NCCCCN2CCc3ccc([N+](=O)[O-])cc3C2)c1O | 4 | 2.8 | 11.2 |  |
| COc1c(I)ccc(C(=O)NCCCCN2CCc3ccc([N+](=O)[O-])cc3C2)c1O | 0.867 | 86.2 | 74.7 |  |
| COc1cc2c(cc1OC)CN(CCCCNC(=O)c1cccc([N+](=O)[O-])c1)CC2 | > 10000 |  | 1210 |  |
| O=C1c2ccccc2C(=O)N1CCCCN1CCc2ccc([N+](=O)[O-])cc2C1 | 0.0213 | 4.12 | 0.0875 | Active |
| O=C(CCCN1CCC(O)(c2ccc(Cl)cc2)CC1)c1ccc(F)cc1 |  |  |  | Active |
